ChEMBL document CHEMBL1149126, “3-phenyl-6-(2-pyridyl)methyloxy-1,2,4-triazolo[3,4-a]phthalazines and analogues: high-affinity gamma-aminobutyric acid-A benzodiazepine receptor ligands with alpha 2, alpha 3, and alpha 5-subtype binding selectivity over alpha 1” (J Med Chem, 2004)
One block for each compound: values may come before it.

Assays:
[1] = biological target: T1, GABA-A receptor; alpha-3/beta-3/gamma-2 (Homo sapiens) (UniProt P18507+P28472+P34903); test: (§1) Maximum percent change compared to GABA EC20 against GABA-A alpha-3-beta-3-gamma-2 receptor; format: functional
[2] = biological target: T2, GABA-A receptor; alpha-1/beta-3/gamma-2 (Homo sapiens, UniProt P14867+P18507+P28472); test: Binding affinity for human GABA-A receptor alpha-1-beta-3-gamma-2 subunits in L(tk-) cells
T2 sequence (P14867 whole entry): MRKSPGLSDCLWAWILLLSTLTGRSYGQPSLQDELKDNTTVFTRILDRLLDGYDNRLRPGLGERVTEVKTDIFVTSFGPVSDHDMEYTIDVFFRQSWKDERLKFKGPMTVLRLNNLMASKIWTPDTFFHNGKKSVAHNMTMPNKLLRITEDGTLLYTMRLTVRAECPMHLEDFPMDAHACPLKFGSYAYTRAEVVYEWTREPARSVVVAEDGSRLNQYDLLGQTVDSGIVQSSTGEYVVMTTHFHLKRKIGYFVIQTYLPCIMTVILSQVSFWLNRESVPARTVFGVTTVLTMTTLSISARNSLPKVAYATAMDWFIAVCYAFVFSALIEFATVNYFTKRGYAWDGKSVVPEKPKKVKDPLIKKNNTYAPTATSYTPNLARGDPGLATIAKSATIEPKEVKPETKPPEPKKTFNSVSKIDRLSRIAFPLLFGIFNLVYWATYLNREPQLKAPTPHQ
T2 sequence (P18507 whole entry): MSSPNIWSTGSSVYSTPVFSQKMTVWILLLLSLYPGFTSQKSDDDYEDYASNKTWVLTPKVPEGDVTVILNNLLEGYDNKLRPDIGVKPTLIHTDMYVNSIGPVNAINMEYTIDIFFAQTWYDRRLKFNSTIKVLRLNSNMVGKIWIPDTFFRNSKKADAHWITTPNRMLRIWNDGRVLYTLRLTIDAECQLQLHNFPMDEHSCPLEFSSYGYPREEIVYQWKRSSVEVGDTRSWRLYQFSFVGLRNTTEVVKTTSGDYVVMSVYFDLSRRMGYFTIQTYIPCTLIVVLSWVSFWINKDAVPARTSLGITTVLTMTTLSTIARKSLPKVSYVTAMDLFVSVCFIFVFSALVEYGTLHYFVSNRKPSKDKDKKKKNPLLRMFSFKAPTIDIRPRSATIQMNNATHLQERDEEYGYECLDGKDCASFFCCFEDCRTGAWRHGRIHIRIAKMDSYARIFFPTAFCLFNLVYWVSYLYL
T2 sequence (P28472 whole entry): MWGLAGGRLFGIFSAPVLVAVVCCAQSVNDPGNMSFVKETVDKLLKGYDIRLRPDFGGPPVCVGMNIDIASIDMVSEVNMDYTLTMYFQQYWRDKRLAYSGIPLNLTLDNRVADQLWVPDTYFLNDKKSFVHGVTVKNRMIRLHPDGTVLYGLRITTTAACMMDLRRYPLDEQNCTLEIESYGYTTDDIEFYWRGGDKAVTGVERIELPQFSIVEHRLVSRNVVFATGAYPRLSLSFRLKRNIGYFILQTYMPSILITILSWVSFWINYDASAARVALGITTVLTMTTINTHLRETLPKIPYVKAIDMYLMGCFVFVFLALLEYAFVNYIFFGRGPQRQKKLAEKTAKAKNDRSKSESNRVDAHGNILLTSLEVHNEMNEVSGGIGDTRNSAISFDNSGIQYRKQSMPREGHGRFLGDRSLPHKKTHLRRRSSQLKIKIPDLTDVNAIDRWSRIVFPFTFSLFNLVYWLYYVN

[3] = biological target: T3, GABA-A receptor; alpha-2/beta-3/gamma-2 (Homo sapiens, UniProt P18507+P28472+P47869); test: Binding affinity for human GABA-A receptor alpha-2-beta-3-gamma-2 subunits in L(tk-) cells; format: cell-based
T3 sequence (P18507 whole entry): T2 sequence (P18507 whole entry)
T3 sequence (P28472 whole entry): T2 sequence (P28472 whole entry)
T3 sequence (P47869 whole entry): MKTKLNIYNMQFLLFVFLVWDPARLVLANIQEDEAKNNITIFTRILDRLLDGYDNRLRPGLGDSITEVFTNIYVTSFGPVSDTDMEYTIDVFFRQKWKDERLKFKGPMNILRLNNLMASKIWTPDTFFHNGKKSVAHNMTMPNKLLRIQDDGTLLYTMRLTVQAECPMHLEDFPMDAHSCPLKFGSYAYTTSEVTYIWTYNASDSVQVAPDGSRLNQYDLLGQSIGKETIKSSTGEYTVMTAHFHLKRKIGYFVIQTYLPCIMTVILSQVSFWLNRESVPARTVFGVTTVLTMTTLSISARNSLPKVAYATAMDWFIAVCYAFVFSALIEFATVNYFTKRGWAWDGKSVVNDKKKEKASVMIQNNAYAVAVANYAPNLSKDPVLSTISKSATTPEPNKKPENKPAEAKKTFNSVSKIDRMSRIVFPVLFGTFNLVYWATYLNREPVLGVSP

[4] = biological target: T4, GABA-A receptor; alpha-5/beta-3/gamma-2 (Homo sapiens, UniProt P18507+P28472+P31644); test: Binding affinity for human GABA-A receptor alpha-5-beta-3-gamma-2 subunits in L(tk-) cells; format: cell-based
T4 sequence (P18507 whole entry): T2 sequence (P18507 whole entry)
T4 sequence (P28472 whole entry): T2 sequence (P28472 whole entry)
T4 sequence (P31644 whole entry): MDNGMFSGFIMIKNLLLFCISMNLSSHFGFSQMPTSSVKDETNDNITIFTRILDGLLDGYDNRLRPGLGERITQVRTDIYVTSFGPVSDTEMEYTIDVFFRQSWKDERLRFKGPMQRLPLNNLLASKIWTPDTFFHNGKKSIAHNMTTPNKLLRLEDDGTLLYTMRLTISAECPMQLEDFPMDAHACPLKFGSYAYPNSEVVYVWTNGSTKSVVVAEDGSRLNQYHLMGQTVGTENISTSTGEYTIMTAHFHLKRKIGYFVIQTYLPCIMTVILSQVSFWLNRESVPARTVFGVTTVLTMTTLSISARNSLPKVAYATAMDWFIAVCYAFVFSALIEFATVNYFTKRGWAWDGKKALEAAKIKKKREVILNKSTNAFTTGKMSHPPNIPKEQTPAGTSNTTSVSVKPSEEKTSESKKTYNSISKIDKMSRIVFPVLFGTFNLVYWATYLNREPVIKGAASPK

[5] = biological target: T5, GABA-A receptor; alpha-1/beta-3/gamma-2 (Homo sapiens) (UniProt P14867+P18507+P28472); test: (§2) Maximum percent change compared to GABA EC20 against GABA-A alpha-1-beta-3-gamma-2 receptor; format: protein-complex assay
[6] = biological target: T6, GABA-A receptor; alpha-3/beta-3/gamma-2 (Homo sapiens, UniProt P18507+P28472+P34903); test: Binding affinity for human GABA-A receptor alpha-3-beta-3-gamma-2 subunits in L(tk-) cells; format: cell-based
T6 sequence (P18507 whole entry): T2 sequence (P18507 whole entry)
T6 sequence (P28472 whole entry): T2 sequence (P28472 whole entry)
T6 sequence (P34903 whole entry): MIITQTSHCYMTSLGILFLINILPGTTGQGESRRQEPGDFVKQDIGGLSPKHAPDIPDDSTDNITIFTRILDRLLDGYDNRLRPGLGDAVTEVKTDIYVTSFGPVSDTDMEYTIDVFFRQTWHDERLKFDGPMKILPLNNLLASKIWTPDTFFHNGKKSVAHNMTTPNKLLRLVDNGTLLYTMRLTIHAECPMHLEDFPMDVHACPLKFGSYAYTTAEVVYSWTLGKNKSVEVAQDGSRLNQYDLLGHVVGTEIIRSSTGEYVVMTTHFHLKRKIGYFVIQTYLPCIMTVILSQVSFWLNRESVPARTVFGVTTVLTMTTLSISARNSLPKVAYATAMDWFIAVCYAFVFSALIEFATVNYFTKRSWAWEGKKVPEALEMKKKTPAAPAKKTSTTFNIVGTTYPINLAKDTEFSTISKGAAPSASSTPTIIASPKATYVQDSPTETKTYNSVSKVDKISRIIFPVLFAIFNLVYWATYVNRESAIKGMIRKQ

[7] = biological target: T7, GABA-A receptor; alpha-2/beta-3/gamma-2 (Homo sapiens) (UniProt P18507+P28472+P47869); test: Partial agonistic activity against GABA-A receptor alpha-2-beta-3-gamma-2 subunits; format: functional
[8] = biological target: T5, GABA-A receptor; alpha-1/beta-3/gamma-2 (Homo sapiens); test: Partial agonistic activity against GABA-A receptor alpha-1-beta-3-gamma-2 subunits; format: functional
[9] = biological target: T8, GABA-A receptor; alpha-5/beta-3/gamma-2 (Homo sapiens) (UniProt P18507+P28472+P31644); test: Efficacy at human GABA-A receptor alpha-5-beta-3-gamma-2 subunits
[10] = biological target: T1, GABA-A receptor; alpha-3/beta-3/gamma-2 (Homo sapiens); test: Partial agonistic activity against GABA-A receptor alpha-3-beta-3-gamma-2 subunits; format: functional
[11] = biological target: T1, GABA-A receptor; alpha-3/beta-3/gamma-2 (Homo sapiens); test: Agonistic activity against GABA-A receptor alpha-3-beta-3-gamma-2; format: functional
[12] = biological target: T1, GABA-A receptor; alpha-3/beta-3/gamma-2 (Homo sapiens); test: Inverse agonistic activity against GABA-A receptor alpha-3-beta-3-gamma-2 subunits; format: functional
[13] = biological target: T1, GABA-A receptor; alpha-3/beta-3/gamma-2 (Homo sapiens); test: as §1; format: functional; remark: listed apart in the source
[14] = biological target: T5, GABA-A receptor; alpha-1/beta-3/gamma-2 (Homo sapiens); test: as §2; format: functional
[15] = biological target: T8, GABA-A receptor; alpha-5/beta-3/gamma-2 (Homo sapiens); test: Maximum percent change compared to GABA EC20 against GABA-A alpha-5-beta-3-gamma-2 receptor; format: functional
[16] = biological target: T7, GABA-A receptor; alpha-2/beta-3/gamma-2 (Homo sapiens); test: Maximum percent change compared to GABA EC20 against GABA-A alpha-2-beta-3-gamma-2 receptor; format: functional
[17] = biological target: T5, GABA-A receptor; alpha-1/beta-3/gamma-2 (Homo sapiens); test: Inverse agonistic activity against GABA-A receptor alpha-1-beta-3-gamma-2 subunits; format: functional
[18] = biological target: T8, GABA-A receptor; alpha-5/beta-3/gamma-2 (Homo sapiens); test: Partial agonistic activity against GABA-A receptor alpha-5-beta-3-gamma-2 subunits; format: functional
[19] = biological target: T1, GABA-A receptor; alpha-3/beta-3/gamma-2 (Homo sapiens); test: Partial agonistic activity against GABA-A receptor alpha-3-beta-3-gamma-2
[20] = Peak plasma concentration in rat at a dose of 3 mg/kg; format: ADME, organism-based; parameters: dose 3 mg/kg; conditions: read-out: Concentration
In short: (§3)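 Plasma concentrations were followed to derive peak level and half-life.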

[21] = biological target: T2, GABA-A receptor; alpha-1/beta-3/gamma-2; test: Binding affinity for human GABA-A receptor alpha-4-beta-3-gamma-2 subunits in L(tk-) cells; format: cell-based
[22] = Half-life in rat at a dose of 3 mg/kg; format: ADME, organism-based; parameters: dose 3 mg/kg; conditions: in vivo; in short: as §3
[23] = Oral bioavailability in rat at a dose of 3 mg/kg; format: ADME, organism-based; conditions: in vivo, read-out: Bioavailabiility; in short: as §3

SMILES: CC(Oc1nn2c(-c3ccccc3)nnc2c2ccccc12)c1ccccn1 (centres undefined)
Efficacy [1]: 25% | Ki [2]: 960 nM | Ki [3]: 520 nM | Ki [4]: 140 nM | Efficacy [5]: 36% | Ki [6]: 320 nM

SMILES: Cc1cccc(COc2nn3c(-c4ccccc4)nnc3c3ccccc23)n1
Activity [7]: -4% | Ki [2]: 8.4 nM | Activity [8]: 1% | Ki [3]: 8 nM | Efficacy [9]: 11% | Ki [4]: 2.5 nM | Activity [10]: -8% | Ki [6]: 1.2 nM

SMILES: CC(C)c1nnc2c3ccccc3c(OCc3ccccn3)nn12
Ki [2]: 160 nM | Activity [12]: -21% | Ki [3]: 56 nM | Ki [4]: 8 nM | Ki [6]: 39 nM

SMILES: c1ccc(-c2nnc3c4ccccc4c(OCc4ccccn4)nn23)cc1
Efficacy [13]: -16% | Efficacy [14]: -7% | Efficacy [15]: -5% | Efficacy [1]: -16% | Ki [2]: 2.7 nM | Ki [3]: 1.7 nM | Efficacy [16]: -5% | Ki [4]: 0.33 nM | Efficacy [5]: -7% | Ki [6]: 0.71 nM

SMILES: c1ccc(-c2nnc3c4c(c(OCc5ccccn5)nn23)CCCCC4)cc1
Efficacy [14]: 30% | Efficacy [15]: 37% | Efficacy [1]: 30% | Ki [2]: 41 nM | Ki [3]: 17 nM | Efficacy [16]: 27% | Ki [4]: 2.7 nM | Ki [6]: 17 nM

SMILES: c1ccc(-c2nnc3c4c(c(OCc5ccccn5)nn23)CCCC4)cc1
Efficacy [14]: 16% | Efficacy [15]: 6% | Efficacy [1]: 17% | Ki [2]: 4.3 nM | Ki [3]: 1.9 nM | Efficacy [16]: 18% | Ki [4]: 0.38 nM | Ki [6]: 0.85 nM

SMILES: c1ccc(-c2nnc3c4c(c(OCc5ccccn5)nn23)C2CCC4CC2)cc1
Efficacy [14]: 51% | Cmax [20]: 179 ng/mL | Efficacy [15]: 18% | Efficacy [1]: 38% | Ki [21]: 71 nM | half-life [22]: 1 h | Ki [3]: 26 nM | Efficacy [16]: 23% | Ki [4]: 1.2 nM | bioavailability [23]: 33% | Ki [6]: 12 nM

The remaining lines, values ahead:

Activity [11]: -38% | Ki [2]: 900 nM | Ki [3]: 470 nM | Ki [4]: 29 nM | Ki [6]: 81 nM
SMILES: Cc1nnc2c3ccccc3c(OCc3ccccn3)nn12

Ki [2]: 16 nM | Activity [12]: -26% | Ki [3]: 5.8 nM | Activity [17]: -20% | Ki [4]: 0.74 nM | Ki [6]: 2.6 nM
SMILES: c1ccc(COc2nn3c(C4CC4)nnc3c3ccccc23)nc1

Activity [18]: 26% | Ki [2]: 32 nM | Ki [3]: 9.7 nM | Activity [19]: -13% | Activity [17]: -15% | Ki [4]: 0.92 nM | Ki [6]: 3.1 nM
SMILES: Cc1cccc(COc2nn3c(C4CC4)nnc3c3ccccc23)n1
